Assay results from the array DNA melting data of Ke et al. (doi:10.1101/2024.01.08.574731).

Columns and labels:
[1] = folding enthalpy; higher = less favourable; fluorescence melt of hairpins on a sequencing array, two-state fit; details: sodium 0.088 M
Summary of the method: (§1)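 Cy3 signals were normalised both to pre-quench Cy3 and to control constructs. They came from library hairpins carrying annealed Cy3 and quencher oligos on a sequenced MiSeq flow cell, imaged in 50 mM Na-HEPES pH 8.0, 25 mM NaCl, in 2.5 °C steps up to 60 °C. Bootstrapped two-state fits gave melting temperature and folding enthalpy, and four replicates were combined by inverse variance. Fitted temperatures were then raised by 9.35 °C to match UV melts.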

[2] = melting temperature; fluorescence melt of hairpins on a sequencing array, two-state fit, raised by 9.35 °C to match UV melts; details: sodium 0.088 M
Summary of the method: as §1

Row | Sequence | folding enthalpy [1] [kcal/mol] | Tm [2] [°C]
1 | GACTCAACGAAAGTTGTC (((..(((....)))))) | -10.2 | 29.9
2 | GACTCACGAAAGTGTGTC (((.(((....))).))) | -38.5 | 53.7
3 | GACTCAGGAAACTGGGTC (((.(((....))).))) | -37.8 | 49.2
4 | GACTCCACGAAAGTGGTC (((..(((....)))))) | -8.79 | 29.5
5 | GACTCCGAAAGGAACGTC ((((((....)))..))) | -15.2 | 36
6 | GACTCCGAAAGGAATGTC ((((((....)))..))) | -17.7 | 38.6
7 | GACTCCGAAAGGACGGTC ((((((....)))..))) | -17.9 | 35.3
8 | GACTCCGAAAGGAGGGTC ((((((....)))..))) | -17 | 50.8
9 | GACTCCGGAAACGGAATC ((.((((....)))).)) | -19.1 | 36.4
10 | GACTCCGGAAACGGAGCC (.(((((....))))).) | -13.6 | 50.5
11 | GACTCGGGAAACCGAATC ((.((((....)))).)) | -18.2 | 35.4
12 | GACTCGGGAAACTGGGTC (((.(.(....).).))) | -29.9 | 38
13 | GACTCTGAAAAGAGTC ((((((....)))))) | -32 | 58
14 | GACTCTGGAAACAGAATC ((.((((....)))).)) | -22.3 | 28.5
15 | GACTGAACGAAAGTTGTC (((..(((....)))))) | -19.5 | 32.8
16 | GACTGAGCGAAAGCTGTC (((..(((....)))))) | -12.7 | 44.1
17 | GACTGCCGAAAGGCGTC (((.(((....)))))) | -13.8 | 53.8
18 | GACTGCGAAAGCAAGTC ((((((....))).))) | -21.3 | 56.1
19 | GACTGCGAAAGCACAGTC ((((((....)))..))) | -13.2 | 44.5
20 | GACTGCGGAAACGCAGCC (.(((((....))))).) | -11.2 | 52
21 | GACTGGGCGAAAGCCGTC (((..(((....)))))) | -10.4 | 56.1
22 | GACTGTGAAAACAGTC ((((((....)))))) | -34.1 | 58.5
23 | GACTGTGGAAACACAGCC (.(((((....))))).) | -13.7 | 43.7

Row | Sequence | folding enthalpy [1] [kcal/mol] | Tm [2] [°C]
24 | GACTGTGGAAACACGGTC (((.(((....))).))) | -40.6 | 52.2
25 | GACTTAGCGAAAGCTGTC (((..(((....)))))) | -14.6 | 43.8
26 | GACTTCACGAAAGTGGTC (((..(((....)))))) | -12.1 | 31.4
27 | GACTTCCGAAAGGAGTC (((.(((....)))))) | -24.8 | 46.4
28 | GACTTCGAAAGAAGTC ((((((....)))))) | -38.8 | 62
29 | GACTTCGCGAAAGCGGTC (((..(((....)))))) | -7.56 | 35.1
30 | GACTTCGGAAACGAAGTC (((((((....))))))) | -38.6 | 66.3
31 | GACTTGACGAAAGTCGTC (((..(((....)))))) | -15.8 | 51.7
32 | GACTTGGGAAACCAAGCC (.(((((....))))).) | -19.1 | 41.8
33 | GACTTGGGAAACTAGGTC (((.(.(....).).))) | -9.69 | 25.4
34 | GACTTTGGAAACAGAGTC ((((.((....)).)))) | -31.1 | 38.1
35 | GAGAAACGAAAGTTCTC (((.(((....)))))) | -24.4 | 40.9
36 | GAGAAAGCGAAAGCTCTC (((..(((....)))))) | -14.6 | 40.2
37 | GAGAAAGGAAACTTTCCC (.(((((....))))).) | -12.3 | 25.1
38 | GAGAACCGAAAGGTCCTC (((.(((....))).))) | -24.6 | 46.6
39 | GAGAACGAAAGTTGCTC ((((((....))).))) | -15.7 | 33.6
40 | GAGAACGGAAACATTCTC (((((.(....).))))) | -23.5 | 30.1
41 | GAGAAGCCGAAAGGCCTC (((..(((....)))))) | -12.7 | 37.4
42 | GAGAAGGCGAAAGCCCTC (((..(((....)))))) | -10.5 | 37.2
43 | GAGAATGGAAACATTCTC (((((((....))))))) | -40.6 | 54.7
44 | GAGAATGGAAACGTTCTC (((((.(....).))))) | -33.9 | 42.9
45 | GAGACACCGAAAGGTCTC (((..(((....)))))) | -20.4 | 42.2
46 | GAGACACGAAAGTGCTC (((.(((....)))))) | -16.6 | 44.6

Row | Sequence | folding enthalpy [1] [kcal/mol] | Tm [2] [°C]
47 | GAGACCGAAAGGTCACTC ((((((....)))..))) | -13.8 | 55.1
48 | GAGACCGAAAGGTGTCTC ((((((....)))..))) | -24 | 51.9
49 | GAGACCGAAAGGTTCTC ((((((....))).))) | -22.3 | 54.2
50 | GAGACGAAAGTCTC (((((....))))) | -23.1 | 67.1
51 | GAGACGGGAAACCGTCCC (.(((((....))))).) | -11.5 | 43.8
52 | GAGACGGGAAACTGTCTC (((((.(....).))))) | -41.1 | 51.5
53 | GAGACTGAAAAGTCTC ((((((....)))))) | -35.9 | 57.5
54 | GAGACTGGAAACAGTTTC ((.((((....)))).)) | -29.6 | 38.8
55 | GAGAGACCGAAAGGTCTC (((..(((....)))))) | -9.65 | 62.5
56 | GAGAGACGAAAGTCACTC (((.(((....))).))) | -35.1 | 51.3
57 | GAGAGCCGAAAGGCACTC (((.(((....))).))) | -20.2 | 61.1
58 | GAGAGCGGAAACGCTCCC (.(((((....))))).) | -9.72 | 46.1
59 | GAGAGGCGAAAGCCCTC (((.(((....)))))) | -14.2 | 55.7
60 | GAGAGTGGAAACACTCTC (((((((....))))))) | -41.2 | 61.5
61 | GAGATACGAAAGTACCTC (((.(((....))).))) | -31.3 | 41.5
62 | GAGATGAAAATCTC (((((....))))) | -22.2 | 44
63 | GAGATGACGAAAGTCCTC (((..(((....)))))) | -11.7 | 30
64 | GAGATGCGAAAGCAACTC (((.(((....))).))) | -23 | 53.9
65 | GAGATGGAAACATCTC ((((((....)))))) | -37 | 53.5
66 | GAGATGGGAAACTGTCTC ((((..(....)..)))) | -21.5 | 33.2
67 | GAGATTGAAAAATCTC ((((((....)))))) | -33.8 | 47.9
68 | GAGATTGCGAAAGCACTC (((..(((....)))))) | -11.3 | 29.5
69 | GAGATTGGAAACAATTTC ((.((((....)))).)) | -17.9 | 32.4

Row | Sequence | folding enthalpy [1] [kcal/mol] | Tm [2] [°C]
70 | GAGCAAGGAAACTCGCTC ((((.((....)).)))) | -30.8 | 40.6
71 | GAGCACCCGAAAGGGCTC (((..(((....)))))) | -26.7 | 48.6
72 | GAGCACCGAAAGGTTCTC (((.(((....))).))) | -27.6 | 45.8
73 | GAGCACGAAAGTGCACTC ((((((....)))..))) | -11.9 | 58
74 | GAGCACGAAAGTGCCTC ((((((....))).))) | -10.4 | 51.2
75 | GAGCACGAAAGTGCGCTC ((((((....)))..))) | -12.5 | 67.2
76 | GAGCACGAAAGTGGCCTC ((((((....)))..))) | -14 | 42
77 | GAGCACGAAAGTGGGCTC ((((((....)))..))) | -23.5 | 54.7
78 | GAGCACGAAAGTGTCTC ((((((....))).))) | -23.3 | 53.2
79 | GAGCACGAAAGTGTTCTC ((((((....)))..))) | -25.5 | 52.1
80 | GAGCACGCGAAAGCGCTC (((..(((....)))))) | -12.8 | 47.6
81 | GAGCACGGAAACGTGTTC ((.((((....)))).)) | -26.2 | 51.6
82 | GAGCAGCGAAAGCTACTC (((.(((....))).))) | -22.3 | 49.6
83 | GAGCAGCGAAAGCTTCTC (((.(((....))).))) | -24.7 | 43.2
84 | GAGCAGGAAACTGCTC ((((((....)))))) | -37.8 | 62.3
85 | GAGCAGGGAAACCTGTTC ((.((((....)))).)) | -24.1 | 46
86 | GAGCATCCGAAAGGACTC (((..(((....)))))) | -10.8 | 27.5
87 | GAGCATGGAAACATGTTC ((.((((....)))).)) | -25.6 | 42.8
88 | GAGCCAGGAAACCAGCTC ((((..(....)..)))) | -24.6 | 34.9
89 | GAGCCAGGAAACCGGCTC (((((.(....).))))) | -37.5 | 56.6
90 | GAGCCCGAAAGGGACCTC ((((((....)))..))) | -15.6 | 45
91 | GAGCCCGAAAGGGAGCTC ((((((....)))..))) | -20 | 55.6
